Data set [1] in a line: Induction of H2S generation assessed as Cmax Induction of H2S generation assessed as Cmax at 150 uM incubated at 37 degC and pH 8 by fluorescence spectrophotometry. It counts as functional. A digest of the protocol: (§1)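 Donor at 150 µM final, mixed with 200 µM sulfonyl-azide fluorescent probe in buffer/acetonitrile (1:9) at set pH. Cuvette held in a water bath at 22 °C or 37 °C, with fluorescence read three times at intervals. H2S was quantified from a Na2S standard curve (0–200 µM, probe 200 µM).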

Data set [2] has as its system A549. As to the kind of experiment: Cytotoxicity in human A549 cells assessed as growth inhibition incubated for 24 hrs by MTT assay. It counts as functional, cell-based. Particulars: A549, 24 h. A digest of the protocol:
(§2)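 Cells were grown in RPMI 1640 with 10% FBS at 37 °C and 10% CO2, seeded at 6×10^3 cells/well. Exposure was 24 h, with viability by MTT, in triplicate cultures. IC50 was reported as mean ± SD.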

In data set [3] the test system is HT-29. As to the kind of experiment: Cytotoxicity in human HT-29 cells assessed as growth inhibition incubated for 24 hrs by MTT assay. Type of data set: functional, cell-based. As to conditions: HT-29, 24 h. A digest of the protocol:
as §2
For orientation: Tetrazolium dyes change colour on reduction, which living cells bring about.

The nature of data set [4]: Toxicity in Wistar rat assessed as effect on platelet level at 0.01 mmol/kg, ip, administered daily for 14 days (reference value: 8.57 10^9/L). Particulars: in vivo, 336 h, time 14 day.
Data set [5] is described as follows: Toxicity in Wistar rat assessed as large and inflamed nucleus in spleen at 0.01 mmol/kg, ip administered for 14 days. Particulars: in vivo, 336 h, time 14 day. Type of data set: organism-based. A digest of the protocol: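 Wistar rats (6/group) dosed ip daily for 14 days with compound in 10% DMSO; vehicle controls received 10% DMSO. Liver, kidney and spleen were fixed in 4% glutaraldehyde, sectioned, H-E stained and examined microscopically.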

Data set [6] is described as follows: Toxicity in zebra fish assessed as decrease in hatching rate at <=20 uM measured after 120 hpf by microscopic analysis relative control. Details: species or system Danio rerio; scale not given: the % may be the effect or the level left. Particulars: zebrafish, 5 µM.
In data set [7] the test system is RAW264.7. The experiment in a line: Anti-inflammatory activity in mouse RAW264.7 cells assessed as inhibition of LPS-induced NO production at 100 uM preincubated for 4 hr followed by LPS addition and measured after 24 hrs relative to control. It counts as functional. In a few lines: (§3)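 RAW264.7 cells exposed to LPS 1 µg/mL with compound (20 and 100 µM) for 24 h. Nitrite in medium measured by Griess reagent, […], against a sodium nitrite standard curve (0–100 µM). Four parallel groups, mean ± SD.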

Data set [8] has as its system RAW264.7. The experiment in a line: Anti-inflammatory activity in mouse RAW264.7 cells assessed as inhibition of LPS-induced IL-10 production at 20 uM preincubated for 4 hr followed by LPS addition and measured after 24 hrs. It counts as functional, cell-based. A digest of the protocol: (§4)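 RAW264.7 cells given LPS 1 µg/mL with compound for 24 h, then lysed in RIPA and centrifuged. Protein was set to 0.1 mg/mL by BCA and mouse cytokine levels measured by sandwich ELISA kit. Four parallel groups, mean ± SD.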

Data set [9] deals with RAW264.7. The experiment in a line: Anti-inflammatory activity in mouse RAW264.7 cells assessed as inhibition of LPS-induced TNFalpha production at 20 uM preincubated for 4 hr followed by LPS addition and measured after 24 hrs relative to control. Type of data set: functional, cell-based. In a few lines: as §4
The test system of data set [10] is H9c2. The experiment in a line: Cardioprotective activity against H2O2- induced toxicity in rat H9c2 cells assessed as increase in survival rate at 50 uM incubated for 8 hrs co-treated with 50 uM H2O2 measured after 24 hrs by MTT assay relative to control. Type of data set: functional. In a few lines:
(§5)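 H9c2 cardiomyocytes injured with H2O2 (50, 200 or 400 µM) for 8 h together with compound (10–100 µM). Survival rate measured against the H2O2 model group. Six independent experiments, mean ± sd.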

Data set [11] relates to H9c2. The experiment in a line: Cardioprotective activity against H2O2- induced toxicity in rat H9c2 cells assessed as decrease in MDA level at 10 to 100 uM pretreated with H202 for 8 hrs followed by compound addition measured after 24 hrs. Particulars: dose microM 10-100, time 8.0 hrs. Type of data set: functional, cell-based.
The subject of data set [12] is H9c2. The experiment in a line: Cytoprotective activity against H2O2-induced toxicity in rat H9c2 cells assessed as increase in SOD level at 10 to 100 uM pretreated with H202 for 8 hrs followed by compound addition measured after 24 hrs. Type of data set: functional, cell-based. As to conditions: dose microM 10-100, time 8.0 hrs.
The nature of data set [13]: Toxicity in zebrafish embryos assessed as embryo malformation rate at 20 uM measured after 96 hpf relative to control. Also noted: species or system Danio rerio. As to conditions: in vivo.
Data set [14] concerns RAW264.7. The experiment in a line: Anti-inflammatory activity in mouse RAW264.7 cells assessed as inhibition of LPS-induced NO production preincubated for 4 hr followed by LPS addition and measured after 24 hrs relative to control. Type of data set: functional, cell-based. Particulars: dose 100.0 µM, time 28.0 hrs. A digest of the protocol:
as §3

Data set [15] has as its system H9c2. As to the kind of experiment: Cardioprotective activity against H2O2- induced toxicity in rat H9c2 cells assessed as effect on cell morphology at 50 uM incubated for 8 hrs co-treated with 50 uM H2O2 measured after 24 hrs […]. It counts as functional, cell-based. A digest of the protocol:
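H9c2 cells in 24-well plates treated with H2O2 (50, 200 or 400 µM) for 8 h plus compound 50 µM, 24 h total. Cells were stained with Giemsa for 30 min and morphology examined by microscopy.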

Data set [16] in a line: Cytotoxicity against rat H9C2 cells assessed as cell viability at 100 uM measured after 24 hrs by MTT assay. Type of data set: cell-based. As to conditions: read-out: Activity.
The nature of data set [17]: Induction of H2S generation assessed as half life at 150 uM incubated at 22 degC and pH 8 by fluorescence spectrophotometry. It counts as functional. In a few lines:
as §1

Data set [18] is described as follows: Induction of H2S generation assessed as half life at 150 uM incubated at 37 degC and pH 1.2 by fluorescence spectrophotometry. It counts as functional. A digest of the protocol: as §1
Data set [19] is described as follows: Induction of H2S generation assessed as half life at 150 uM incubated at 37 degC and pH 7.4 by fluorescence spectrophotometry. It counts as functional. In a few lines:
as §1

A short description of data set [20]: Solubility of compound in water. Particulars: buffer. It counts as physicochemical.
Data set [21] is described as follows: Kinetic Solubility of compound. Type of data set: physicochemical.
Data set [22] in a line: Retention time of compound in PBS by LC-MS analysis. Type of data set: physicochemical. As to conditions: buffer. A digest of the protocol:
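Compound incubated in PBS pH 7.4 or in serum, sampled every 12 h over 36 h, and analysed by LC-MS for parent and product peaks.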

Data set [23] can be described thus: Drug metabolism in Wistar rat heart homogenate assessed as metabolite formation incubated for 36 hrs by LC-MS. It counts as ADME, tissue-based. Particulars: tissue homogenate.
Data set [24] can be described thus: Drug metabolism in Wistar rat kidney homogenate assessed as metabolite formation incubated for 36 hrs by LC-MS. Type of data set: ADME, tissue-based. Particulars: tissue homogenate.
A short description of data set [25]: Toxicity in zebrafish embryos assessed as embryo malformation rate at 1 to 20 uM measured after 96 hpf relative to control. Also noted: species or system Danio rerio. Particulars: in vivo.
In data set [26] the test system is H9c2. As to the kind of experiment: Cardioprotective activity against H2O2- induced toxicity in rat H9c2 cells assessed as increase in survival rate at 50 uM incubated for 8 hrs co-treated with 400 uM H2O2 measured after 24 hrs by MTT assay relative to control. Type of data set: functional. A digest of the protocol:
as §5

Experimental findings from ChEMBL document CHEMBL4665656, “Toxicity, bioactivity, release of HS in vivo and pharmaco-kinetics of HS-donors with thiophosphamide structure” (Eur J Med Chem, 2019) are described below.

Active and inactive are the calls of the source. No cut-off for these calls is given here.

As usually defined, the IC50 is the concentration at which inhibition is half-maximal. One may read the inhibition as the drop in the measured response relative to a control, in per cent. Regarding `O=C([O-])[C@H](Cc1cc2ccccc2[nH]1)NP([O-])(=S)c1ccccc1.[Li+].[Li+]` (some centres undefined), the Cmax in data set [1] was 124 µM. Also, the IC50 in [2] is 433 µM; in data set [3], 742 µM. The Activity in [4] was 530 10^9/L; in [5] it was “Toxic”; in data set [6], 50%; in data set [10], 25.5%; in data set [13], 5%; in data set [14], “Dose-dependent effect”. Further, the inhibition at 100 µM in data set [7] was determined as 50%. In addition, the result in [8], in data set [9], in data set [11], in [12] and in [15] was Active. Also, in data set [16], the viability at 24 h, 100 µM was > 90%. Further, the T1/2 in data set [17] was determined as 8.54 min; in data set [18], 1.51 min; in data set [19], 3.07 min.

In the case of `S=P1(c2ccccc2)NCCCO1` (centres undefined), the solubility entry in [20] is listed as “Insoluble”. Moreover, the Kinetic_solubility result in data set [21] is reported as “Soluble”. For the same compound, the Retention_time in data set [22] was determined as 9.649 min. Besides, the Cmax in [1] was 35.1 µM. Besides, the Drug metabolism entry in [23] and in data set [24] was “Metabolite_Detected” in each case. In addition, the values for the IC50 in data set [2] and in data set [3] were 886 µM and 1050 µM, respectively. For the same compound, the Activity is 628 10^9/L in data set [4]; “Toxic” in data set [5]; 50% in data set [6]; 2% in data set [25]; 17.1% in data set [10]; 5.1% in data set [26]. The Activity result in [14] is “Dose-dependent effect”. For the same compound, the outcome in data set [15] was Active. In data set [16], the viability at 24 h, 100 µM is > 90%. Further, the T1/2 in [17] came out at 35.1 min; in [18] it was 35.4 min; in data set [19] it was 35.7 min.
